# Screening results (PubChem)
# An excerpt weighted towards active compounds, which were near 4.9% of everything screened.
# STAT1 activator: increases IFN-gamma driven STAT1 reporter signal; AID 932; activation (% of control), % at 5.5 µM; NIH 3T3 STAT1-luciferase reporter, luminescence; 100% = IFN-gamma alone, no compound; 2.6% of 200,000 active;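 active = activation above the screen-wide mean activation plus 3 SD, cut at about 130% in these data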;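 note: raw ratio to IFN-gamma control signal so 100% means no change and 0% no light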
# NF-kB neuron act: NF-kB expression increase, human neuronal cells | NF-kB reporter expression; stronger effect = higher value | 1.6% of 190,000 active | fold change at 12.5 µM; in the data active = fold change above about 3.3
# STAT3 blocker: STAT3 signaling inhibition; U3A cells, IL-6 STAT3-luciferase reporter, luminescence; host cell line lacks STAT1; 0.89% of 190,000 active; inhibition, % at 5.5 µM;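 active = inhibition above the mean inhibition across all screened compounds plus 3 SD, cut at about 44% in these data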;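 note: 0% = DMSO only wells and 100% = 100 µM nifuroxazide control wells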
# STAT3 act: activators of IL-6 induced STAT3 signaling | U3A cells, IL-6 STAT3-luciferase reporter, luminescence; 100% = signal with IL-6 EC80 alone | activation (% of control), % at 5.6 µM | 0.91% of 190,000 active | AID 871;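 active = activation above the screen-wide mean of compound activation plus 3 SD, cut at about 130% in these data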;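 note: 0% = background luminescence of wells with medium and substrate only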
#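 Test system: Human STAT1-deficient U3A cells with stable STAT3-luciferase reporter | Also added: Interleukin-6, 33 ng/mL | Timing: Compound pre-incubation 1 h before IL-6, then 6 h stimulation at 37 °C | Technique: Luciferase reporter luminescence | Read-out: Percent of IL-6-only median luminescence | Benchmarks: IL-6-only wells as 100% reference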
# APP 5'UTR act: APP 5'UTR luciferase reporter activation; SH-SY5Y APP 5'UTR luciferase reporter, luminescence; zero percent = DMSO vehicle wells; activation, % at 2 µM; 1% of 190,000 active; AID 1276;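 active = activation above a set limit, based on mean plus 3 SD of controls, cut at about 140% in these data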
# STAT1 blocker: STAT1 signaling inhibition; NIH 3T3 STAT1-luciferase reporter, IFN-gamma, luminescence; inhibition, % at 5.5 µM; 0.35% of 200,000 active; AID 920;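 active = inhibition above a set limit, the mean inhibition across all tested compounds plus 3 SD, cut at about 34% in these data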;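 note: 0% = IFN-gamma with DMSO and 100% = IFN-gamma with 300 µM nifuroxazide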
# * marks the source's active call; other numbers are inactive results; . = no result given.
SMILES,STAT1 activator,NF-kB neuron act,STAT3 blocker,STAT3 act,APP 5'UTR act,STAT1 blocker
Cc1ccc(-c2csc(NC(=O)c3ccno3)n2)cc1,131*,1.4,2,99,13,-34
O=C(N/N=C/C=C/c1ccccc1)c1n[nH]c2c1CCC2,117,1.3,-5,103,-61,-18
O=C1CC(/C=C/c2ccncc2)=Nc2ccccc2N1,103,2.6,3,99,-1,-4
CCCCNC(=O)c1onc(CSc2ccccc2CC)c1C(=O)O,97,1,120*,7,7,3
CCc1ccc(C2c3[nH]c4ccccc4c3CCN2C(=O)CN2CCN(CC)CC2)cc1 (configuration not stated),94,0.67,-32,134*,-2,5
COc1ccc2c(c1)Cc1sc(NC(C)=O)nc1-2,146*,1.9,5,99,123,-49
CC(C)NC(=O)CSc1nnc(-c2ccncc2)n1-c1ccccc1,103,1.4,6,100,14,-4
CN(C)c1ccc(NC(=O)CCCc2ccccc2)cc1,138*,5.4*,-4,107,150*,-42
O=c1cc(CN2CCc3ccccc32)nc2sccn12,88,0.94,-41,134*,2,6
O=C1CC(c2ccc(F)cc2)Sc2ccccc2N1 (configuration not stated),108,1.1,-38,135*,-8,-9
Cc1ccc(C(=O)NC(=S)Nc2nc(-c3cccc([N+](=O)[O-])c3)cs2)c(Cl)c1,106,1.1,3,98,-10,-7
COc1cccc(-c2cc(=O)c3cc(NC(C)=O)ccc3[nH]2)c1,101,1,4,94,1,-1
CCOC(=O)c1cn2c(C)cccc2n1,99,1.1,2,100,17,0
O=c1nc2s/c(=C\c3ccc(-c4ccccc4[N+](=O)[O-])o3)c(=O)n2nc1-c1ccccc1,88,0.99,-13,112,-9,13
CC(=O)OCC(=O)c1c[nH]c2ccccc12,95,1,-19,117,7,4
CC(C)(C)NC(=O)CCSc1nnc(-c2ccco2)o1,100,1.4,11,97,0,0
O=C(Nc1ccc(N2CCCCC2)cc1)c1ccc2c(c1)OCCO2,133*,3.8*,33,75,135*,-36
Cc1ccc(CN=c2c([N+](=O)[O-])nn(-c3ccc4c(c3)OCCO4)n2O)cc1,135*,3.1,1,98,94,-40
CN(C(=O)CCCN1C(=O)c2cccc3cccc(c23)C1=O)c1ccccc1,98,1.1,-2,101,22,2
O=C(c1ccccc1)c1cc(-c2ccccc2)on1,81,2,38,70,184*,20
O=C(/C=C/Nc1ccccc1)c1ccc(Oc2ncccn2)cc1,156*,3.5*,43,68,22,-66
COc1ccc(/C=C2/C(=O)OCc3cc(OC)c(OC)cc32)cc1,97,1.2,12,91,-82,3
C=CCNc1nc(Nc2ccccc2F)nc(OCC)n1,142*,2.7,-8,113,61,-49
O=c1[nH]c(-c2ccccc2Cl)nc2c1sc(=S)n2-c1ccccc1,99,1.1,-2,108,15,-1
COc1ccc(-n2nc(C(=O)NCC(=O)N3CCN(c4ccccn4)CC3)c3ccccc3c2=O)cc1OC,115,1,4,102,1,-17
SMILES,STAT1 activator,NF-kB neuron act,STAT3 blocker,STAT3 act,APP 5'UTR act,STAT1 blocker
O=C(Nc1ccc(N2CCCCC2)c(C(=O)O)c1)c1ccco1,98,1,2,102,7,3
COc1ccc(OC)c(-c2csc(NC(=O)c3ccc4c(c3)OCO4)n2)c1,124,1.2,-4,103,8,-26
COc1ccc(-n2c(CN3CCN(c4ccccn4)CC3)nc3ccc([N+](=O)[O-])cc3c2=O)c(OC)c1,97,2.4,2,104,-15,2
COc1cc(OC)cc(C(=O)Nn2cc(C(=O)Nc3ccccc3F)c3ccccc3c2=O)c1,84,1.5,-46,134*,-13,19
COc1ccc(-c2nnc3ccc(SCC(=O)Nc4nc5ccc(C)cc5s4)nn23)cc1OC,103,1.2,-9,109,-13,-3
Cc1ccc(/C=N/NC(=S)N2CCOCC2)cc1,131*,1.6,-13,113,64,-35
COc1ccc(C(=O)N/N=C/C(Br)=C/c2ccccc2)cc1,90,0.99,2,97,-24,11
CCc1ccc2oc(-c3cc(N)ccc3Cl)nc2c1,131*,2,-19,122,160*,-32
Cc1ccc(NC(=O)Nc2ccc3c(c2)OCO3)nc1,149*,4*,4,97,103,-52
Cc1ccc(CN2CCN(/N=C/c3ccc(C)s3)CC2)c(C)c1,107,1.2,-1,103,1,-8
Cc1ccc(-c2nnc(CCC(=O)NCC3C4CC5CC(C4)CC3C5)o2)s1 (configuration not stated),147*,2.7,-9,112,45,-54
CCSc1nn2c(=O)c3ccccc3nc2s1,131*,2.4,34,76,43,-33
COc1ccc(C(=O)Oc2c(CN3CCOCC3)cc(Cl)c3cccnc23)cc1,93,28*,3,101,-38,8
O=C(c1nc2nc(-c3cccs3)cc(C(F)(F)F)n2n1)N1CCN(Cc2ccccc2)CC1,101,0.78,-15,114,-8,-3
COc1cc(SC#N)ccc1N=Cc1c(C)[nH]n(-c2ccc(C)c(C)c2)c1=O,96,1,1,100,.,5
Cc1cc2nc(-c3ccc(SCC(=O)Nc4ccc5c(c4)OCCO5)nc3)[nH]c2cc1C,100,1.4,10,101,180*,0
CCCOC(=O)c1ccc(NC(=O)c2ccoc2C)cc1,141*,3.5*,-4,103,115,-44
Cc1cc(C)c(S(=O)(=O)/N=C2/C=C(Sc3ncn[nH]3)C(=O)c3ccccc32)cc1C,99,0.46,-55,143*,-89,1
O=C(CCCc1ccccc1)c1ccc2c(c1)OCCO2,16,0.69,108*,11,.,92*
CCc1nc(C)cn1S(=O)(=O)c1cc(C)c(OC)cc1C,93,1,18,92,8,7
CC1CC(C)(C)NC(=S)N1CCC(=O)NCCc1ccc(Cl)cc1 (configuration not stated),100,0.94,9,99,-14,-1
CCN(CC)c1ccc(C=C2C(=O)OC3(CCCCC3)OC2=O)cc1,101,1.2,9,102,-19,-2
Cn1c2c(c(=O)n(C)c1=O)C(C(F)(F)F)(C(F)(F)F)N=C(c1ccc(Cl)cc1)N2,36,0.57,89*,31,-51,71*
N/C(=N\OC(=O)/C=C/c1ccccc1)c1ccccn1,110,1.1,32,78,160*,-12
Cc1c(N=C2NC(=O)/C(=C/c3cccc([N+](=O)[O-])c3)S2)c(=O)n(-c2ccccc2)n1C,103,1.1,0,102,-12,-3
CCn1cc(NC(=O)CCl)c(C)n1,105,1.1,10,97,4,-6
